As a reminder, the IC90 is the concentration needed for an effect of 90%.

The results in this text go back to ChEMBL document CHEMBL4321880 (J Med Chem, 2020).

Data set [1] has as its target Cytochrome P450 2C9 (Homo sapiens, UniProt P11712). The data set is described as follows: Inhibition of CYP2C9 in human liver microsomes assessed as formation of alpha-hydroxytolbutamide at 1.85 uM using tolbutamide as substrate incubated for 15 mins in presence of NADPH by LC-MS/MS analysis. It counts as ADME. The settings on record: 0.25 h. In outline:
(§1)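 Pooled human liver microsomes with 2 mM NADPH in 100 mM KPO4 pH 7.4, 5 mM MgCl2, 37 °C, technical triplicate, final DMSO 0.2%. Probe (substrate, level, protein, time): 1A2 tacrine 5 μM, 0.2 mg/mL, 10 min; 2B6 bupropion 100 μM, 0.25 mg/mL, 10 min; 2C8 amodiaquine 5 μM, 0.25 mg/mL, 10 min; 2C9 tolbutamide 100 μM, 0.5 mg/mL, 15 min; 2C19 mephenytoin 100 μM, 0.25 mg/mL, 60 min; 2D6 dextromethorphan 5 μM, 0.5 mg/mL, 10 min; 3A4 midazolam 2.5 μM or testosterone 50 μM, 0.25 mg/mL, 10 min. Methanol quench, metabolites measured by LC-MS/MS.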

Data set [2] addresses T1, Cytochrome P450 1A2 (Homo sapiens, UniProt P05177).
T1 sequence (P05177 whole entry): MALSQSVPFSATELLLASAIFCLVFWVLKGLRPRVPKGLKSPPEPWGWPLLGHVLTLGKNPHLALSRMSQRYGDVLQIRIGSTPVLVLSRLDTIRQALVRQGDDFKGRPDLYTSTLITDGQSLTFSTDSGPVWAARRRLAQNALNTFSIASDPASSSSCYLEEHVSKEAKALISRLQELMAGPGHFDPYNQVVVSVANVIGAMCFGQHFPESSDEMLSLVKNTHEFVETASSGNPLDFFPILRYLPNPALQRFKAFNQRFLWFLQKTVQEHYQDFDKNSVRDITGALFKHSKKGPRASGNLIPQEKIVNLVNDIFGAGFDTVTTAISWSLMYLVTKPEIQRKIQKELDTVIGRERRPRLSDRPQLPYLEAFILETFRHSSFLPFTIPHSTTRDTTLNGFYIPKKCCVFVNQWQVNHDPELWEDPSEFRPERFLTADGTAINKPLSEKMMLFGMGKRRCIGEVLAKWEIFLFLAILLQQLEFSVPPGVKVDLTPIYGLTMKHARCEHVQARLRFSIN
The data set is described as follows: Inhibition of CYP1A2 in human liver microsomes assessed as formation of hydroxytacrine at 1.85 uM using tacrine as substrate incubated for 10 mins in presence of NADPH by LC-MS/MS analysis. It counts as ADME. In short, it runs like this:
as §1
For orientation: Liver microsomes are vesicles of endoplasmic reticulum, rich in cytochrome P450 enzymes.

In data set [3] the target is T2, Cytochrome P450 3A4 (Homo sapiens, UniProt P08684). The experiment in a line: Induction of CYP3A4 in CRISPR/Cas9-mediated CYP3A5 knock-out and doxycycline-induced CYP3A4 overexpressing human AsPC1 cells assessed as increase in 1-hydroxymidazolam formation using midazolam as substrate pretreated with doxycycline for 24 hrs followed by incubation with compound at higher concentrations for 24 hrs by LC-MS/MS analysis. Format: ADME, cell-based. Particulars: aspc1, 24 h; call rule not given here. In short, it runs like this: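 AsPC-1 CYP3A5−/− cells with Dox-inducible CYP3A4, 10,000 cells/well, induced with 100 ng/mL doxycycline. 24 h later given compound (16-point 1:2 series, 0.0003–10 μM) plus 5 μM midazolam, final DMSO 0.66%, for 24 h. Quenched with acetonitrile containing warfarin internal standard. 1-Hydroxymidazolam measured by LC-MS/MS and normalized to DMSO control (100%).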

Data set [4] has as its target Cytochrome P450 2D6 (Homo sapiens, UniProt P10635). The experiment in a line: Inhibition of CYP2D6 in human liver microsomes at 1.85 uM using dextromethorphan as substrate incubated for 10 mins in presence of NADPH by LC-MS/MS analysis. Format: ADME. In outline: as §1
For data set [5], the system named is ASPC1. The experiment in a line: Cytotoxicity against doxycycline-induced CYP3A5 overexpressing wild type human AsPC1 cells assessed as cell growth. It counts as ADME, cell-based. In outline:
(§2)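 Cells seeded at 10,000/well. Dox-inducible lines were induced with 100 ng/mL doxycycline, then treated 24 h later with compound at 16 two-fold dilutions (0.0003–10 μM) plus 5 μM midazolam, in 0.66% DMSO final, for 24 h. Phase-contrast confluence imaging followed. Values were normalized to six 0.66% DMSO replicates and fitted with a three-parameter log(inhibitor) vs response curve.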

For data set [6], the target named is T2, Cytochrome P450 3A4. The experiment in a line: Inhibition of CYP3A4 in human liver microsomes assessed as formation of 6-beta-hydroxytestosterone at 1.85 uM using testosterone as substrate incubated for 10 mins in presence of NADPH by LC-MS/MS analysis. Format: ADME. In outline: as §1
Data set [7] concerns the target T3, Cytochrome P450 3A5 (Homo sapiens, UniProt P20815). The data set is described as follows: Binding affinity to heme in His-tagged CYP3A5 (unknown origin) expressed in Escherichia coli DH5alpha assessed as formation of five-coordinate ferric heme iron by measuring type 1 Soret shift from 417 nm (low spin) to 395 nm (high spin) by UV-vis spectrophotometric titration analysis. In short, it runs like this: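 Purified recombinant His-tagged CYP3A5 titrated with successive ligand additions until heme absorbance stopped changing. The ligand-free spectrum was subtracted to give difference spectra. Peak-minus-trough values were plotted against ligand concentration and fitted to a binding equation for Kd. Wavelength pairs: ΔA 386–418 nm for the type I shift; ΔA 432–410 nm for the type II shift.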

Data set [8] has as its target T2, Cytochrome P450 3A4. The data set is described as follows: Inhibition of human recombinant CYP3A4 expressed in supersomes assessed as decrease in formation of D-luciferin at 1.89 uM using luciferin-IPA as substrate incubated for 10 mins in presence of NADPH by P450-Glo luminescence assay relative to control. Format: ADME. Particulars: recombinant enzyme. In short, it runs like this: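 P450-Glo assay with supersomes containing POR, cytochrome b5 and recombinant human CYP3A4, 0.1 pmol enzyme. Run in 100 mM KPO4 pH 7.4 with 3 μM Luciferin-IPA, started with NADPH, 10 min at 37 °C. Detection reagent added for 20 min at room temperature, then luminescence read. Final DMSO 0.1%.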

The subject of data set [9] is ASPC1. The data set is described as follows: Cytotoxicity against lentiviral pLVX-TRE3G-ZsGreen1-CYP3A5 transduced wild type human AsPC1 cells overexpressing CYP3A5 assessed as cell growth. It counts as ADME, cell-based. In outline: as §2
In data set [10] the target is T2, Cytochrome P450 3A4. The data set is described as follows: Binding affinity to His-tagged CYP3A4 (unknown origin) expressed in Escherichia coli DH5alpha assessed as retention of axial water ligand with ligand free LS with no new HS formation by EPR spectroscopy. Particulars: buffer. Format: ADME. In outline:
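Continuous-wave X-band EPR of the purified recombinant ligand-free enzyme and of its ligand complex. Ferric heme spin state (LS vs HS) assigned from g-values.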

For data set [11], the system named is ASPC1. The experiment in a line: Cytotoxicity against CRISPR/Cas9-mediated CYP3A5 knock-out and lentiviral pLVX-TRE3G-ZsGreen1-CYP3A4 transduced human AsPC1 cells overexpressing CYP3A4 assessed as cell growth. It counts as ADME, cell-based. In outline:
as §2

Data set [12] has as its target T3, Cytochrome P450 3A5. The experiment in a line: Binding affinity to His-tagged CYP3A5 (unknown origin) expressed in Escherichia coli DH5alpha assessed as five-coordinate HS ferric heme iron state formation with displacement of distal water ligand by EPR spectroscopy. In short, it runs like this:
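Continuous-wave X-band EPR of purified recombinant enzyme, alone and in complex with ligand. Spectra were compared against the ligand-free form.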

For data set [13], the target named is CYP3A5 (Homo sapiens, UniProt P20815). The experiment in a line: Inhibition of human recombinant CYP3A5 expressed in supersomes assessed as decrease in formation of D-luciferin using luciferin-IPA as substrate incubated for 10 mins in presence of NADPH by P450-Glo luminescence assay. The settings on record: probe luciferin-IPA.

Structures are written as SMILES.

T2 sequence (P08684 whole entry): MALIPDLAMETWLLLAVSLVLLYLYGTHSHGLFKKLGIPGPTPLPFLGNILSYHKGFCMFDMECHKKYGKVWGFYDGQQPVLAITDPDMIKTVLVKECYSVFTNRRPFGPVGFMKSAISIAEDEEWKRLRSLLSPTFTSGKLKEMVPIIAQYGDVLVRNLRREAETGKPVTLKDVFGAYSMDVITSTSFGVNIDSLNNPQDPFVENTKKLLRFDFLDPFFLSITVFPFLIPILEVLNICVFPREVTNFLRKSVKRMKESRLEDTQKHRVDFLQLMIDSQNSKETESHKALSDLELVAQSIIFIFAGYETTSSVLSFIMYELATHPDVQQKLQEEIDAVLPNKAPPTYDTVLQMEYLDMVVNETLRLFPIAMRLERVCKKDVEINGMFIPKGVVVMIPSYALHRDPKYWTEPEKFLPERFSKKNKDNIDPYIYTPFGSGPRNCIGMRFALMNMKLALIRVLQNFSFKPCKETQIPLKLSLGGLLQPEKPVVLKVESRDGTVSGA
T3 sequence (P20815 whole entry): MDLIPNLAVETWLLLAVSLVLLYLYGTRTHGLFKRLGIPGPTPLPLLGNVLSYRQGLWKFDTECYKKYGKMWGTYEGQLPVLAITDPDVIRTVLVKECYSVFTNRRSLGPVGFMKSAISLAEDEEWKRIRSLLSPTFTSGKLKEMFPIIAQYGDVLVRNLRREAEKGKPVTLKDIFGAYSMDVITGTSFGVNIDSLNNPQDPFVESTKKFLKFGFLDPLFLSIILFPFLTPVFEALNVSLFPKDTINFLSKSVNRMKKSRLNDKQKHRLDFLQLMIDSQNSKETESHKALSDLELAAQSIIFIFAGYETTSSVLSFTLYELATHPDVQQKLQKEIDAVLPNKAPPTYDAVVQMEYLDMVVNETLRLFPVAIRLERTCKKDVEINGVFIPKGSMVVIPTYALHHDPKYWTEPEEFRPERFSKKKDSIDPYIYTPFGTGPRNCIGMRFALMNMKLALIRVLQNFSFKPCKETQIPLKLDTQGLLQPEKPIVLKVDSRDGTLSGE
Sequence of Cytochrome P450 2D6 (P10635 whole entry): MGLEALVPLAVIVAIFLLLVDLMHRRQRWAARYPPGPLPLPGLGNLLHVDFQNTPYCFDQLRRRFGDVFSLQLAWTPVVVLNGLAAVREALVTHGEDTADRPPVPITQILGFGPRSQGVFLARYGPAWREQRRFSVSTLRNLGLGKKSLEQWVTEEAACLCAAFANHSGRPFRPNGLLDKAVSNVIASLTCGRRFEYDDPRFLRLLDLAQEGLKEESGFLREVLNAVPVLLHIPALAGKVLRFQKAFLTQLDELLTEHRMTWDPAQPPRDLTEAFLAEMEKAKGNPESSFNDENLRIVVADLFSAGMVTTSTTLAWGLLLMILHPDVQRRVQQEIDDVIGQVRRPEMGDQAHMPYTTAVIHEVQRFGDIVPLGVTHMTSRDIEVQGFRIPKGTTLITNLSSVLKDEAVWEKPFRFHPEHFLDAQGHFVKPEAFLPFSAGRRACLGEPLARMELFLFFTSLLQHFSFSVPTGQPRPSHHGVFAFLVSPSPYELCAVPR
Sequence of CYP3A5 (P20815 whole entry): as the sequence (P20815 whole entry) above
Sequence of Cytochrome P450 2C9 (P11712 whole entry): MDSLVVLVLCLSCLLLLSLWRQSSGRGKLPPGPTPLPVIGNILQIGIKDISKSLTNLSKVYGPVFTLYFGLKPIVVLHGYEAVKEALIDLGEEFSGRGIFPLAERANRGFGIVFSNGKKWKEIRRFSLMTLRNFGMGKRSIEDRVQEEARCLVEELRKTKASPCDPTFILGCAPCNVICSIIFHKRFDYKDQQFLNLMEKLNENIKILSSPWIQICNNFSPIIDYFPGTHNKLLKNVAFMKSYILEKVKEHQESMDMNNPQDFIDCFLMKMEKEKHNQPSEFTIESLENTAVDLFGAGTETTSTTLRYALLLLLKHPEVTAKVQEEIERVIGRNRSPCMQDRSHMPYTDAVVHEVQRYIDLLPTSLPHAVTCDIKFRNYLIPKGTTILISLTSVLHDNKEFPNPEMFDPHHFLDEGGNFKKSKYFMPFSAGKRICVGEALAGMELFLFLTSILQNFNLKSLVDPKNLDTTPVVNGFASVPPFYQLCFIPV

Turning to `CCC(=O)O[C@]1(C(=O)CCl)[C@@H](C)C[C@H]2[C@@H]3CCC4=CC(=O)C=C[C@]4(C)[C@@]3(F)[C@@H](O)C[C@@]21C` [CLOBETASOL PROPIONATE], the “inhibition (INH)” value in data set [1], in [2], in [4], in data set [6] and in data set [8] was “Not Active” in each case. The Activity entry in data set [3] is on record as “Active”; in data set [5], “Non-Toxic”; in [7], “Active”; in [9], “Non-Toxic”; in [10] it was “Not Active”; in data set [11], “Non-Toxic”. Further, in [12], the outcome was Active. The IC90 at 10 min in [13] worked out at 1800 nM.
